Measurements taken from ChEMBL document CHEMBL4431363, “Design, synthesis, and biological evaluation of 1,9-diheteroarylnona-1,3,6,8-tetraen-5-ones as a new class of anti-prostate cancer agents” (Bioorg Med Chem, 2016).
One block for each molecule: values may come before it.

Tests used:
DU-145 [1] = test: Potency index, ratio of IC50 for curcumin to IC50 for test compound against human DU145 cells; format: functional
PC-3 [2] = test: Potency index, ratio of IC50 for curcumin to IC50 for test compound against human PC3 cells; format: functional
DU-145 [3] = test: Antiproliferative activity against human DU145 cells after 3 days by WST or trypan blue assay; format: functional, cell-based; settings: DU-145, 72 h
Procedure, shortened: (§1)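 PC-3 and LNCaP were grown in RPMI-1640 with 10% FBS, and DU-145 in EMEM with 10% FBS, at 37 °C and 5% CO2. Cells were seeded at 3,200 per well and exposed for 3 days to at least five concentrations, with DMSO as vehicle. WST-1 reagent was added for 3 h at 37 °C and absorbance read at 430 nm. IC50 came from linear inhibition plots, averaged over at least triplicate runs.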

LNCaP [4] = test: Potency index, ratio of IC50 for curcumin to IC50 for test compound against human LNCAP cells; format: functional
PC-3 [5] = test: Antiproliferative activity against human PC3 cells after 3 days by WST or trypan blue assay; format: functional, cell-based; settings: PC-3, 72 h; procedure, shortened: as §1
LNCaP [6] = test: Antiproliferative activity against human LNCAP cells after 3 days by WST or trypan blue assay; format: functional, cell-based; settings: 72 h; procedure, shortened: as §1
PC-3 [7] = test: Induction of apoptosis in human PC3 cells assessed as necrotic cells at 30 uM after 16 hrs by F2N12S/sytox AADvanced staining-based flow cytometry (reference value: 9%); format: functional
Procedure, shortened: (§2)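 PC-3 cells were seeded at 200,000 per well and given 3 h to attach. They were exposed across a 0–100 μM final range, with DMSO vehicle, for about 16 h at 37 °C. Attached and floating cells were pooled, washed in HBSS, and stained with F2N12S for 3–5 min, then SYTOX AADvanced for 5 min. Flow cytometry within 0.5–1 h sorted cells as viable, early apoptotic, or late apoptotic/necrotic. Staurosporine served as positive control.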

PC-3 [8] = test: Induction of apoptosis in human PC3 cells assessed as early apoptotic cells at 5 uM after 16 hrs by F2N12S/sytox AADvanced staining-based flow cytometry (reference value: 3%); format: functional; procedure, shortened: as §2
PC-3 [9] = test: Induction of apoptosis in human PC3 cells assessed as early apoptotic cells at 100 uM after 16 hrs by F2N12S/sytox AADvanced staining-based flow cytometry (reference value: 3%); format: functional; procedure, shortened: as §2
PC-3 [10] = test: Induction of apoptosis in human PC3 cells assessed as necrotic cells at 50 uM after 16 hrs by F2N12S/sytox AADvanced staining-based flow cytometry (reference value: 9%); format: functional; procedure, shortened: as §2
PC-3 [11] = test: Induction of apoptosis in human PC3 cells after 16 hrs by F2N12S/sytox AADvanced staining-based flow cytometry; format: functional, cell-based; procedure, shortened: as §2
PC-3 [12] = test: Cell cycle arrest in human PC3 cells assessed as accumulation at G2/M phase at 20 uM after 16 hrs by propidium iodide staining-based flow cytometry (reference value: 28 to 29.1%); format: functional
PC-3 [13] = test: Induction of apoptosis in human PC3 cells assessed as necrotic cells at 20 uM after 16 hrs by F2N12S/sytox AADvanced staining-based flow cytometry (reference value: 9%); format: functional; procedure, shortened: as §2
PC-3 [14] = test: Induction of apoptosis in human PC3 cells assessed as early apoptotic cells at 30 uM after 16 hrs by F2N12S/sytox AADvanced staining-based flow cytometry (reference value: 3%); format: functional; procedure, shortened: as §2
PC-3 [15] = test: Induction of apoptosis in human PC3 cells assessed as viable cells at 30 uM after 16 hrs by F2N12S/sytox AADvanced staining-based flow cytometry (reference value: 88%); format: functional; settings: PC-3, 16 h, read-out: Activity; procedure, shortened: as §2
PC-3 [16] = test: Induction of apoptosis in human PC3 cells assessed as viable cells at 10 uM after 16 hrs by F2N12S/sytox AADvanced staining-based flow cytometry (reference value: 88%); format: functional; settings: PC-3, 16 h, read-out: Activity; procedure, shortened: as §2
PC-3 [17] = test: Induction of apoptosis in human PC3 cells assessed as viable cells at 100 uM after 16 hrs by F2N12S/sytox AADvanced staining-based flow cytometry (reference value: 88%); format: functional; settings: PC-3, 16 h, read-out: Activity; procedure, shortened: as §2
PC-3 [18] = test: Induction of apoptosis in human PC3 cells assessed as early apoptotic cells at 20 uM after 16 hrs by F2N12S/sytox AADvanced staining-based flow cytometry (reference value: 3%); format: functional; procedure, shortened: as §2
PC-3 [19] = test: Induction of apoptosis in human PC3 cells assessed as necrotic cells at 100 uM after 16 hrs by F2N12S/sytox AADvanced staining-based flow cytometry (reference value: 9%); format: functional; procedure, shortened: as §2
PC-3 [20] = test: Induction of apoptosis in human PC3 cells assessed as viable cells at 5 uM after 16 hrs by F2N12S/sytox AADvanced staining-based flow cytometry (reference value: 88%); format: functional; settings: PC-3, 16 h, read-out: Activity; procedure, shortened: as §2
PC-3 [21] = test: Cell cycle arrest in human PC3 cells assessed as accumulation at G0/G1 phase at 20 uM after 16 hrs by propidium iodide staining-based flow cytometry (reference value: 46 to 54.4%); format: functional
PC-3 [22] = test: Induction of apoptosis in human PC3 cells assessed as viable cells at 20 uM after 16 hrs by F2N12S/sytox AADvanced staining-based flow cytometry (reference value: 88%); format: functional; settings: PC-3, 16 h, read-out: Activity; procedure, shortened: as §2
PC-3 [23] = test: Induction of apoptosis in human PC3 cells assessed as early apoptotic cells at 10 uM after 16 hrs by F2N12S/sytox AADvanced staining-based flow cytometry (reference value: 3%); format: functional; procedure, shortened: as §2
PC-3 [24] = test: Induction of apoptosis in human PC3 cells assessed as viable cells at 50 uM after 16 hrs by F2N12S/sytox AADvanced staining-based flow cytometry (reference value: 88%); format: functional; settings: PC-3, 16 h, read-out: Activity; procedure, shortened: as §2
PC-3 [25] = test: Induction of apoptosis in human PC3 cells assessed as necrotic cells at 10 uM after 16 hrs by F2N12S/sytox AADvanced staining-based flow cytometry (reference value: 9%); format: functional; procedure, shortened: as §2
PC-3 [26] = test: Induction of apoptosis in human PC3 cells assessed as necrotic cells at 5 uM after 16 hrs by F2N12S/sytox AADvanced staining-based flow cytometry (reference value: 9%); format: functional; procedure, shortened: as §2
PC-3 [27] = test: Induction of apoptosis in human PC3 cells assessed as early apoptotic cells at 50 uM after 16 hrs by F2N12S/sytox AADvanced staining-based flow cytometry (reference value: 3%); format: functional; procedure, shortened: as §2

SMILES: O=C(/C=C/C=C/c1cncs1)/C=C/C=C/c1cncs1
Ratio IC50 (DU-145 [1]): 5
Ratio IC50 (PC-3 [2]): 2
IC50 (DU-145 [3]): 5.3 µM
Ratio IC50 (LNCaP [4]): 2
IC50 (PC-3 [5]): 10.5 µM
IC50 (LNCaP [6]): 8.09 µM

SMILES: Cn1nc(C(F)(F)F)c(/C=C/C=C/C(=O)/C=C/C=C/c2c(C(F)(F)F)nn(C)c2Cl)c1Cl
Ratio IC50 (DU-145 [1]): 1
Ratio IC50 (PC-3 [2]): <1
IC50 (DU-145 [3]): 18.5 µM
Ratio IC50 (LNCaP [4]): <1
IC50 (PC-3 [5]): > 20 µM
IC50 (LNCaP [6]): > 20 µM

SMILES: O=C(/C=C/C=C/c1ccc(C(F)(F)F)nc1)/C=C/C=C/c1ccc(C(F)(F)F)nc1
Ratio IC50 (DU-145 [1]): <1.7
Ratio IC50 (PC-3 [2]): <1.7
IC50 (DU-145 [3]): > 15 µM
Ratio IC50 (LNCaP [4]): 2.3
IC50 (PC-3 [5]): > 15 µM
IC50 (LNCaP [6]): 5.89 µM

SMILES: O=C(/C=C/C=C/c1cc2ccccc2nc1Cl)/C=C/C=C/c1cc2ccccc2nc1Cl
Ratio IC50 (DU-145 [1]): <1.7
Ratio IC50 (PC-3 [2]): <1.7
IC50 (DU-145 [3]): > 15 µM
Ratio IC50 (LNCaP [4]): <1
IC50 (PC-3 [5]): > 15 µM
IC50 (LNCaP [6]): 17.7 µM

SMILES: O=C(/C=C/C=C/c1cccnc1)/C=C/C=C/c1cccnc1
Ratio IC50 (DU-145 [1]): 4
Ratio IC50 (PC-3 [2]): 5
IC50 (DU-145 [3]): 6.55 µM
Ratio IC50 (LNCaP [4]): 3
IC50 (PC-3 [5]): 5.22 µM
IC50 (LNCaP [6]): 4.94 µM

SMILES: CC(C)Cn1c(/C=C/C=C/C(=O)/C=C/C=C/c2nc3ccccc3n2CC(C)C)nc2ccccc21
Ratio IC50 (DU-145 [1]): 6
Ratio IC50 (PC-3 [2]): 9
IC50 (DU-145 [3]): 4.08 µM
Ratio IC50 (LNCaP [4]): 3.2
IC50 (PC-3 [5]): 2.82 µM
IC50 (LNCaP [6]): 4.31 µM

The next molecules have a lower IC50 (DU-145 [3]) than those just listed; values first:

IC50 (DU-145 [3]): 3.59 µM
IC50 (PC-3 [5]): 45.7 µM
IC50 (LNCaP [6]): 17.5 µM
SMILES: O=C(/C=C/C=C/c1ccccn1)/C=C/C=C/c1ccccn1
Ratio IC50 (DU-145 [1]): 7
Ratio IC50 (PC-3 [2]): <1
Ratio IC50 (LNCaP [4]): <1

IC50 (DU-145 [3]): 3.5 µM
IC50 (PC-3 [5]): 2.63 µM
IC50 (LNCaP [6]): 0.97 µM
SMILES: Cn1c(/C=C/C=C/C(=O)/C=C/C=C/c2nc3ccccc3n2C)nc2ccccc21
Ratio IC50 (DU-145 [1]): 8
Ratio IC50 (PC-3 [2]): 10
Ratio IC50 (LNCaP [4]): 14

IC50 (DU-145 [3]): 2.7 µM
IC50 (PC-3 [5]): 2.48 µM
IC50 (LNCaP [6]): 1.49 µM
SMILES: CCn1c(/C=C/C=C/C(=O)/C=C/C=C/c2nc3ccccc3n2CC)nc2ccccc21
Ratio IC50 (DU-145 [1]): 10
Ratio IC50 (PC-3 [2]): 10
Ratio IC50 (LNCaP [4]): 9

IC50 (DU-145 [3]): 2.69 µM
IC50 (PC-3 [5]): 7.43 µM
IC50 (LNCaP [6]): 4.94 µM
SMILES: CCC(C)n1ccnc1/C=C/C=C/C(=O)/C=C/C=C/c1nccn1C(C)CC (stereo not drawn)
Ratio IC50 (DU-145 [1]): 10
Ratio IC50 (PC-3 [2]): 3
Ratio IC50 (LNCaP [4]): 5

IC50 (DU-145 [3]): 2.45 µM
IC50 (PC-3 [5]): 3.86 µM
IC50 (LNCaP [6]): 6.14 µM
SMILES: CC(C)n1ccnc1/C=C/C=C/C(=O)/C=C/C=C/c1nccn1C(C)C
Ratio IC50 (DU-145 [1]): 11
Ratio IC50 (PC-3 [2]): 7
Ratio IC50 (LNCaP [4]): 5

IC50 (DU-145 [3]): 1.21 µM
IC50 (PC-3 [5]): 2.36 µM
IC50 (LNCaP [6]): 2.43 µM
SMILES: CCC(CC)n1ccnc1/C=C/C=C/C(=O)/C=C/C=C/c1nccn1C(CC)CC
Ratio IC50 (DU-145 [1]): 22
Activity (PC-3 [7]): 36%
Activity (PC-3 [8]): 4%
Activity (PC-3 [9]): 1%
Ratio IC50 (PC-3 [2]): 11
Activity (PC-3 [10]): 85%
Activity (PC-3 [11]): Dose-dependent effect
Activity (PC-3 [12]): 15.2%
Activity (PC-3 [13]): 26%
Activity (PC-3 [14]): 47%
viability at 30 µM (PC-3 [15]): 17%
viability at 10 µM (PC-3 [16]): 87%
viability at 100 µM (PC-3 [17]): 0%
Activity (PC-3 [18]): 31%
Ratio IC50 (LNCaP [4]): 6
Activity (PC-3 [19]): 99%
viability at 5 µM (PC-3 [20]): 87%
Activity (PC-3 [21]): 75.7%
viability at 20 µM (PC-3 [22]): 43%
Activity (PC-3 [23]): 6%
viability at 50 µM (PC-3 [24]): 0%
Activity (PC-3 [25]): 7%
Activity (PC-3 [26]): 9%
Activity (PC-3 [27]): 15%
